# Hits are enriched below; roughly 6% of the tested compounds scored in any of these assays.
# F-actin modifier – cytoskeleton assembly modification. HUVEC TNFa F-actin phalloidin imaging, high content. inhibition, % at 2 µM. actives 0.18% (n = 91,000);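 active = inhibition above the batch mean plus 3 SD and confirmed as a hit by visual image inspection, cut at about 30% in these data, passing the limit was not always enough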
# HUVEC prolif 384 – human endothelial cell proliferation inhibition | HUVEC proliferation, CellTiter-Glo luminescence, 72 h; stronger effect = lower value | viability, % at 10 µM (by protocol) | actives 1.1% (n = 86,000) | AID 648;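 active = viability at or below 30%; inactive = viability above 30%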;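 also: 100% = median luminescence of DMSO-only cell control wells on each plate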
# H69AR growth 86K – growth inhibitors of human H69AR lung tumor cells. H69AR lung tumor viability, ATP luminescence, 72 h; stronger effect = lower value. viability, % at 10 µM. actives 6% (n = 85,000);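 active = viability at or below 40%; inactive = viability above 40%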;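 also: multidrug resistant small cell line overexpressing MRP-1 efflux transporter; 100% = mean luminescence of untreated control wells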
# PTK2B oligo ant – Pyk2 (human) oligomerization antagonism. Q14289. Q293 cells, Pyk2 FERM NanoBiT luminescence; stronger effect = lower value. AID 1347419. z-score (the deposit names both 25 µM and 10 µM). actives 0.83% (n = 99,000);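 active = Z-score of -3 or lower, scaled per plate to the spread of control and sample wells; inactive = z-score above -3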;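 also: negative z-score means lost luminescence so less FERM oligomerization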
# Lung fibro prol – blocks proliferation of human lung fibroblasts; LL 47 human lung fibroblast viability, ATP luminescence; stronger effect = lower value; actives 1.1% (n = 85,000); viability, % at 10 µM;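 active = viability at or below 50% in the single dose screen; inactive = viability above 50%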;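 also: compound exposure lasted 72 h before the ATP readout; 100% = median luminescence of untreated cell-only wells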
#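 Signal: luminescent ATP detection, CellTiter-Glo; assay system: LL 47 human lung fibroblasts; input: 1,150 cells/well; incubation: overnight cell rest, 72 h compound treatment at 37 °C; measure: % viability versus median cells-only luminescence; medium: IMEM growth medium with 15% fetal bovine serum; dosing: compound addition at 0.1% DMSO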
# Jurkat tox 60K – cytotoxic compounds reducing Jurkat cell viability; Jurkat E6.1 viability, ATP luminescence, 48 h; inhibition, % at 4 µM; actives 1.2% (n = 56,000);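 active = inhibition above the mean inhibition of all tested compounds plus 3 SD, cut at about 28% in these data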
# Numbers without * were called inactive; / = not tested or not shown.
SMILES,F-actin modifier,HUVEC prolif 384,H69AR growth 86K,PTK2B oligo ant,Lung fibro prol,Jurkat tox 60K
O=C1c2sc3nc4c(c(=O)n3c2C(=O)N1c1ccccc1)CCC4,-10,98,35*,1.1,90,1
Cc1ccc2nc(/C(C#N)=C/c3cn[nH]c3-c3ccc(F)cc3)[nH]c2c1,8,59,14*,-1.6,87,/
CC1(C)CC(=O)C2=C(C1)OC(N)=C(C#N)C2C#Cc1ccccc1 (centres undefined),/,43,1.7*,-0.18,79,7
CCN(CC)S(=O)(=O)N1CCC(C(=O)NC2CCCc3ccccc32)CC1 (centres undefined),-4,103,93,0.3,90,2
O=C(OCC(=O)N1CCc2ccccc21)C1=COCCO1,-18,94,28*,0.51,99,-7
O=C(O)C[C@@H](O)C(=O)O,/,94,93,/,97,/
CCc1ccccc1N1CSC2=C(C#N)C(c3ccccc3F)CC(=O)N2C1 (centres undefined),-6,82,29*,/,97,-6
O=C(c1ccc(Br)o1)N1CCN(c2ccc3nnc(-c4ccccc4)n3n2)CC1,5,64,74,/,85,21
COC(=O)c1ccc(C)c(NS(=O)(=O)c2ccc(OC)cc2)c1,-15,46,37*,-0.6,56,/
Cc1onc(-c2c(F)cccc2Cl)c1C(=O)Nc1nc2ccccc2[nH]1,-2,84,33*,-1,72,/
COc1cc(S(=O)(=O)NCC2CCCO2)ccc1Br (centres undefined),10,99,96,-0.25,104,/
CC(=O)Nc1nc2n(n1)C(c1ccccc1)C=C(c1ccccc1)N2 (centres undefined),-3,95,74,-1.2,108,3
COc1ccc(NC(=O)N2CCN(c3cccc(C(F)(F)F)c3)CC2)cc1OC,-7,93,82,2.2,115,/
Cc1cc(C)n(-c2nc(N(c3ccccc3)c3ccccc3)nc(-n3nc(C)cc3C)n2)n1,-3,37,12*,0.55,38*,/
Cc1ccc(NC(=O)Cn2cnc3sc(C(=O)NCc4ccco4)c(C)c3c2=O)cc1Cl,-5,74,88,-3.3*,96,/
CN(C)CCCN1C(=O)c2oc3ccc(Cl)cc3c(=O)c2C1c1cccnc1 (centres undefined),7,96,85,/,96,-5
Oc1ccc(CNc2ccccc2F)c2cccnc12,11,94,28*,1.6,74,3
NC(=S)N/N=C/c1ccc(-c2cc(Cl)ccc2Cl)o1,-8,/,/,-3*,/,/
CC(=O)c1ccc(NC(=O)c2ccc3nc(-c4ccco4)c(-c4ccco4)nc3c2)cc1,-9,49,2.4*,-0.35,86,/
O=C(Nc1ccc2oc(=O)ccc2c1)c1cccnc1Cl,38,109,93,0.44,109,/
OCn1ncn(-c2ccccc2)c1=S,-9,103,90,1,101,-5
CCOc1ccc2[nH]c(=O)c(CN(Cc3ccco3)C(=O)c3ccc(Br)cc3)cc2c1,/,57,19*,-0.03,66,-8
COc1ccccc1OCCOc1ccc(/C=C2/C(=N)N3OC(C)=CC3=NC2=O)cc1OC,-40,/,/,0.12,/,/
O=C1c2[nH]nc(-c3ccccc3O)c2C(c2cccc(O)c2)N1Cc1ccco1 (centres undefined),-59,82,38*,-2.5,89,/
CC(=O)C1=C(C)NC(SCC(=O)c2ccccc2)=C(C#N)C1CC(C)C (centres undefined),4,107,81,-0.78,97,6
SMILES,F-actin modifier,HUVEC prolif 384,H69AR growth 86K,PTK2B oligo ant,Lung fibro prol,Jurkat tox 60K
COCCN1C(=O)c2ccccc2C(C(=O)Nc2ccc3c(c2)OCCO3)C1c1ccc(F)cc1 (centres undefined),3,93,95,-3.4*,89,/
COCCNC(=O)c1c(NC(=O)c2nc(SC)ncc2Cl)sc2c1CCCC2,28,/,/,-0.31,/,/
Nc1c(C(=O)NCc2ccco2)c2nc3ccccc3nc2n1CCc1ccc(F)cc1,2,34,4.0*,-2.2,83,/
O=S(=O)(Nc1cccc2cccnc12)c1ccc(S(=O)(=O)N2CCCC2)cc1,-14,54,6.0*,-1.9,57,11
Cn1nc(-c2ccc(C(=O)Nc3cccc(Cl)c3)cc2)c2ccccc2c1=O,8,41,4.3*,0.4,52,/
CCc1nnc(N2C(=O)c3cccc4cccc(c34)C2=O)s1,-7,82,74,-0.98,97,/

# Screening data deposited in PubChem BioAssay by several laboratories.
